Only some compounds are listed: those with a hit (about 2.2% of all), similar ones and a draw of the others.
CSN inh: inhibitors of CSN-mediated cullin deneddylation, primary screen, biochemical, fluorescence polarization, uHTS | Purified CSN, SCF-Nedd8-OG deneddylation | 0.38% of 360,000 active | inhibition, % at 12.5 µM | AID 651999, 2013 | COP9 signalosome complex subunit 5 (Homo sapiens), Q92905;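 active means pattern-corrected inhibition above about 35%, with an unprinted fluorescence ratio check between 0.5 and 1.5, limit read from the data, passing the limit was not always enough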;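 further: 0% = enzyme with substrate and 100% = substrate without enzyme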
Target sequence (Q92905 whole entry, looked up, one chain of several): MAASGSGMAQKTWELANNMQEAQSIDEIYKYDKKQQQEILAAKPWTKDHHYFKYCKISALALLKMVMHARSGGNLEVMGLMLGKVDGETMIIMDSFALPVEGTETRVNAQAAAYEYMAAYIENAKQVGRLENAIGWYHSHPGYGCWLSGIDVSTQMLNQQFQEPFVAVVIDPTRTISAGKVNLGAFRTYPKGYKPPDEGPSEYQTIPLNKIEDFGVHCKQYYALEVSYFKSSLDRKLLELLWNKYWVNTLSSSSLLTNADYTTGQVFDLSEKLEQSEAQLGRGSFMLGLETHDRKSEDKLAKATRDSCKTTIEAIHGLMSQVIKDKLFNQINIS
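Assay system: purified human Csn5 enzyme expressed in HEK293T cells; Input: 0.24 nM Csn5 enzyme, final concentration; Reagent: 10 nM SCFSkp2-Nedd8OG; Compound dosing: 12.5 µM single point; Times: reaction 90 min, room temperature; Technique: fluorescence polarization readout.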
HNF4A DNA FP: change in binding of human HNF4A to DNA, primary screen, biochemical, fluorescence polarization, FITC-DNA. 1 h. activity change, % at 10 µM. 0.3% of 360,000 active; in the data active means activity change above about 30%, passing the limit was not always enough
Exocytosis inh: LAMP-1 surface exposure blockers, TALL-104 cells – cell-based, flow cytometry, MLPCN library, primary screen | TALL-104 LAMP-1 surface exposure; cells stimulated with thapsigargin and PMA | inhibition, % at 10 µM | 0.66% of 360,000 active;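 active means inhibition above about 55%, limit read from the data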
Myeloid diff 2: induction of myeloid progenitor differentiation, primary screen, cell-based, flow cytometry, MLPCN library | ER-HoxA9 myeloid progenitors, lysozyme-GFP differentiation | calls only at 10 µM | 1% of 360,000 active;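 active means normalized GFP-positive differentiation at or above the plate's own cutoff, the solvent-only control mean plus 3 SD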;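 further: cells exposed to compound for four days before flow analysis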
Myeloid diff: inducers of myeloid progenitor differentiation, confirmation, cell-based, GFP/Mac1 flow cytometry, cherry pick 01; calls only; ER-HoxA9 myeloid progenitors, GFP/Mac1 double-positive flow; shares compounds with Myeloid diff 2; AID 651706, 2012; 2% of 2,300 active;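 active means share of green or green-and-red cells above 9 and 9% in run 1 or 4 and 3% in run 2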
GFP autofluor: flagged as fluorescent in myeloid differentiation counter-screen; fluorescence response, % (test concentration not listed); ER-HoxA9 myeloid progenitors, no estrogen, GFP autofluorescence flow cytometry; vehicle wells 0%, positive control 100%; 7.4% of 2,300 active; shares compounds with Myeloid diff 2;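 active means over 5% cells positive for green fluorescent reporter, or over 2% positive for both it and APC stain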;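 further: range taken on the double positive population between DMSO and positive control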
Exocytosis CP01: inhibitors of lytic granule exocytosis, confirmation, TALL-104 cells, flow cytometry, Cherry Pick01 | shares compounds with Exocytosis inh | LAMP-1 externalization; stimulated with PMA plus thapsigargin | inhibition, % at 10 µM | 11% of 1,500 active; in the data active means inhibition above about 60%;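 further: 0% = stimulated vehicle wells and 100% = unstimulated wells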
CSN deneddyl val: Csn5 deneddylation inhibitors, confirmation, biochemical, fluorescence polarization, single concentration, SCF-Nedd8OG substrate | shares compounds with CSN inh | Csn5 deneddylation of SCF-Nedd8OG, 90 min | inhibition, % at 16.6 µM | 62% of 540 active; in the data active means inhibition above about 50%;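 further: 0% = DMSO with enzyme and 100% = no enzyme wells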
MMP2 cntr CSN: MMP-2 protease inhibition counter-screen, confirmation, counter-screen for CSN deneddylation inhibitor project, biochemical, fluorescence, single concentration | shares compounds with CSN inh | recombinant MMP-2, FRET substrate fluorescence, 60 min | inhibition, % at 16.6 µM | 33% of 540 active | AID 720655, 2013;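 active means corrected plate-normalized z-score of 5 or more, or -5 or less, or inhibition of 15% or more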;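 further: plate controls were DMSO wells with enzyme for no effect and buffer wells lacking MMP-2 for full effect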
Thrombin cntr: blocks bovine thrombin in a CSN deneddylation counter-screen; shares compounds with CSN inh; bovine thrombin cleavage of Ub4-pepOG, fluorescence polarization; inhibition, % at 16.6 µM; 49% of 540 active;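 active means inhibition at or above a set limit, with a fluorescence interference ratio between 0.5 and a set maximum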
HNF4a DNA conf: change in HNF4A binding to DNA, retest, confirmation, biochemical, fluorescence polarization, FITC-DNA. shares compounds with HNF4A DNA FP. 1 h. activity change, % at 12.5 µM. 99% of 210 active. AID 1224897, 2016; call rule not given here
Numbers without * were called inactive.

`CCN(CC)c1ccc(/C=C2\CCC(/C=N/NC(=O)c3ccc(=O)n(C)c3)=C2N2CCOCC2)cc1` gave CSN inh 69*, HNF4A DNA FP 119, Exocytosis inh 7, Myeloid diff 2 active, Myeloid diff inactive, GFP autofluor 98*, CSN deneddyl val 50, MMP2 cntr CSN -32* and Thrombin cntr 37*.
`Cc1oc(-c2ccc(Cl)cc2)nc1CN1CCC(C(=O)NCCCN2CCCC(C)C2)CC1` (centres undefined) gave CSN inh 0, HNF4A DNA FP 12, Exocytosis inh 2 and Myeloid diff 2 inactive.
C[C@H]1CN([C@@H](C)CO)C(=O)c2cc(NC(=O)NC3CCCCC3)ccc2O[C@H]1CN(C)C(=O)Nc1ccc(C(F)(F)F)cc1 was read as CSN inh 1, HNF4A DNA FP 1, Exocytosis inh 6, Myeloid diff 2 inactive, Myeloid diff inactive and GFP autofluor 0.
For Cc1ccc(-n2c([S-])c(C(=O)Nc3ccc(OC(F)F)cc3)[n+]3ccc(C(=O)NCCO)cc23)cc1C the results were CSN inh 14, HNF4A DNA FP 3, Exocytosis inh 24 and Myeloid diff 2 inactive.
For O=C(N/N=C/c1ccccn1)c1cc(-c2ccc3ccccc3c2)n[nH]1 the results were CSN inh 41*, HNF4A DNA FP 0, Exocytosis inh 4, Myeloid diff 2 inactive, Myeloid diff inactive, GFP autofluor 0, MMP2 cntr CSN 20* and Thrombin cntr 17*.
`Cc1cc(/C=C2\SC(=S)NC2=O)c(C)n1-c1ccccc1` gave CSN inh 40*, HNF4A DNA FP 75*, Exocytosis inh 2, Myeloid diff 2 inactive, Myeloid diff inactive, GFP autofluor 6.9*, CSN deneddyl val 61*, MMP2 cntr CSN 23* and Thrombin cntr 31*.
`CCN1C(=O)c2cccc3c(S(=O)(=O)N4CCNCC4)ccc1c23` gave CSN inh 0, HNF4A DNA FP 1, Exocytosis inh -3 and Myeloid diff 2 inactive.
`Cc1ccc(NCCCn2ccc(NC(=O)OCc3ccccc3)nc2=O)cc1C` gave CSN inh -4, HNF4A DNA FP -2, Exocytosis inh -2 and Myeloid diff 2 inactive.
For Cc1ccc(C)c(NC(=O)C2(C)CCCN2C(=O)C(C)C)c1 (centres undefined) the results were CSN inh 7, HNF4A DNA FP 1, Exocytosis inh -1 and Myeloid diff 2 inactive.
`NC(=O)c1ccc(OCC(=O)N2CCNC2=O)cc1` gave CSN inh -8, HNF4A DNA FP 2, Exocytosis inh -3 and Myeloid diff 2 inactive.
For CCCCNc1c(-c2cc3ccccc3o2)nc2nc(C)cc(C)n12 the results were CSN inh 11, HNF4A DNA FP 45*, Exocytosis inh -1, Myeloid diff 2 active, Myeloid diff inactive, GFP autofluor 1 and HNF4a DNA conf 37*.
`O=C(CCCN1C(=O)/C(=C/c2ccco2)SC1=S)Nc1cccc(C(=O)O)c1` gave CSN inh 45*, HNF4A DNA FP -41, Exocytosis inh -3, Myeloid diff 2 inactive, Myeloid diff active, GFP autofluor 0, CSN deneddyl val 80*, MMP2 cntr CSN 25* and Thrombin cntr 1.
For CCN(CC)CCOC(=O)c1ccc(N/C=C(/C#N)c2nc(-c3ccc(OC)c(OC)c3)cs2)cc1 the results were CSN inh 126*, HNF4A DNA FP 207, Exocytosis inh 64*, Myeloid diff 2 inactive, Myeloid diff inactive, GFP autofluor 0, CSN deneddyl val -30, MMP2 cntr CSN -42* and Thrombin cntr 14.
For COc1cccc(NC(=O)CN(C)C(=O)CC2CCCC2)c1 the results were CSN inh -3, HNF4A DNA FP 5, Exocytosis inh -1, Myeloid diff 2 inactive, Myeloid diff inactive and GFP autofluor 0.
CCOC1=C/C(=C/c2c(N)n3nc(-c4ccccc4)sc3nc2=O)C=CC1=O was read as CSN inh 41*, HNF4A DNA FP 32, Exocytosis inh -1, Myeloid diff 2 active, Myeloid diff inactive, GFP autofluor 5.2*, CSN deneddyl val 6, MMP2 cntr CSN 5 and Thrombin cntr 64*.
Screening CC(C)N(CC#CCC(O)(c1ccccc1)c1ccccc1)C(C)C returned CSN inh 8, HNF4A DNA FP 1, Exocytosis inh 2, Myeloid diff 2 inactive, Myeloid diff inactive and GFP autofluor 0.
Screening CCOC(=O)/C(C#N)=C/c1c(Oc2cc(C)cc(C)c2)nc2ccccn2c1=O returned CSN inh 5, HNF4A DNA FP -2, Exocytosis inh -3 and Myeloid diff 2 inactive.
`Clc1cccc(Cl)c1C1Nc2cccc3cccc(c23)N1` gave CSN inh 10, HNF4A DNA FP 2, Exocytosis inh 85*, Myeloid diff 2 active, Myeloid diff inactive, GFP autofluor 0 and Exocytosis CP01 46.
Screening COC(=O)C1=C(C)N(Cc2ccccc2)C(=NCc2cc(OC)c(OC)c(OC)c2)N[C@H]1CCc1ccccc1 returned CSN inh -1, HNF4A DNA FP 2, Exocytosis inh 11, Myeloid diff 2 active, Myeloid diff inactive and GFP autofluor 0.
For CCOC(=O)C1(CCOc2ccccc2)CCN(Cc2cccc(OC)c2)CC1 the results were CSN inh -3, HNF4A DNA FP -2, Exocytosis inh 86*, Myeloid diff 2 active, Myeloid diff inactive, GFP autofluor 0 and Exocytosis CP01 -6.

Source: PubChem BioAssay (several laboratories)
